Measured values taken from ChEMBL document CHEMBL4020814, “Synthesis, Binding Mode, and Antihyperglycemic Activity of Potent and Selective (5-Imidazol-2-yl-4-phenylpyrimidin-2-yl)[2-(2-pyridylamino)ethyl]amine Inhibitors of Glycogen Synthase Kinase 3” (J Med Chem, 2017).

What was measured:
[1] = Inhibition of GSK3 expressed in CHO-IR cells expressing human insulin receptor assessed as glycogen synthase activation after 30 mins by filter paper assay; assay type: cell-based, Cavia porcellus
[2] = Plasma concentration in diabetic db/db mouse at 30 mg/kg administered at 4.5 and 0.5 hrs prior to oral glucose challenge measured 20 mins post second dose
[3] = Inhibition of human GSK3 using biotin-CREB peptide substrate after 1 hr by scintillation counting method
[4] = molecular target: Glycogen synthase kinase-3 beta (Homo sapiens, UniProt P49841); test: Inhibition of human GSK3beta using biotin-CREB peptide substrate after 1 hr by scintillation counting method
Sequence of Glycogen synthase kinase-3 beta (P49841 whole entry): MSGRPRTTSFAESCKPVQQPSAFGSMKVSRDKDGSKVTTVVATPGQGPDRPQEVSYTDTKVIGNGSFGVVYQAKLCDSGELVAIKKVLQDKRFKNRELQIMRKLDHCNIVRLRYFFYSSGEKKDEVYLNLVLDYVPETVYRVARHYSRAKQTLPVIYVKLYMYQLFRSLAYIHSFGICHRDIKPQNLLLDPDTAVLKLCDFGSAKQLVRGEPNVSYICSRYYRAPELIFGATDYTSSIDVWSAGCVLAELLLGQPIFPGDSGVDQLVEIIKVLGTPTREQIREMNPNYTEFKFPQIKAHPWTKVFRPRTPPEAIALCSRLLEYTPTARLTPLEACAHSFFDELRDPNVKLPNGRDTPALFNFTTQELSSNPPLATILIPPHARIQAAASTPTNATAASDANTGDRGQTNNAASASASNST

[5] = molecular target: Cyclin-dependent kinase 1 (Homo sapiens, UniProt P06493); test: Inhibition of human CDC2 using biotin histone H1 peptide substrate after 1 hr by scintillation counting method
Insulin receptor = Insulin receptor (Homo sapiens, UniProt P06213); test: Inhibition of human insulin receptor tyrosine kinase after 1 hr by scintillation counting method
Sequence of Insulin receptor (P06213 28-758 limits assumed): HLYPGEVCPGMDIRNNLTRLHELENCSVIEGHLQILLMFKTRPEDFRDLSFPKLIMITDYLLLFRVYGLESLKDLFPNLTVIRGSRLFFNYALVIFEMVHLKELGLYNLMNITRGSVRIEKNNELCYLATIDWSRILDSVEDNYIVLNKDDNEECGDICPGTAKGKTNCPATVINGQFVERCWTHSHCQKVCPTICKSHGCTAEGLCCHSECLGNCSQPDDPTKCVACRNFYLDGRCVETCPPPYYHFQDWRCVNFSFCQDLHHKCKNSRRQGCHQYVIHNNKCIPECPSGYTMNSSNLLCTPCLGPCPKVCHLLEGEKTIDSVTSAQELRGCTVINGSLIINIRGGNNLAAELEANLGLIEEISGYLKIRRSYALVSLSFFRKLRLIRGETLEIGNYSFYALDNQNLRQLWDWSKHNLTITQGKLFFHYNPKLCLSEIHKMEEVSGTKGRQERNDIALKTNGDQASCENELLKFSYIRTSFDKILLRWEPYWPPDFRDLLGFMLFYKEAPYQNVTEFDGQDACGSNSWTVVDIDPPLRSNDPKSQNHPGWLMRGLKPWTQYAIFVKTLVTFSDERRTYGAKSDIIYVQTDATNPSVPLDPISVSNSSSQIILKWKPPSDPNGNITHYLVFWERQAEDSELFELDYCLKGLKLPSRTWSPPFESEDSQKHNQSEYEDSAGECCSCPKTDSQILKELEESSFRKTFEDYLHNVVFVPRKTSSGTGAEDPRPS
Sequence of Insulin receptor (P06213 763-1382 limits assumed): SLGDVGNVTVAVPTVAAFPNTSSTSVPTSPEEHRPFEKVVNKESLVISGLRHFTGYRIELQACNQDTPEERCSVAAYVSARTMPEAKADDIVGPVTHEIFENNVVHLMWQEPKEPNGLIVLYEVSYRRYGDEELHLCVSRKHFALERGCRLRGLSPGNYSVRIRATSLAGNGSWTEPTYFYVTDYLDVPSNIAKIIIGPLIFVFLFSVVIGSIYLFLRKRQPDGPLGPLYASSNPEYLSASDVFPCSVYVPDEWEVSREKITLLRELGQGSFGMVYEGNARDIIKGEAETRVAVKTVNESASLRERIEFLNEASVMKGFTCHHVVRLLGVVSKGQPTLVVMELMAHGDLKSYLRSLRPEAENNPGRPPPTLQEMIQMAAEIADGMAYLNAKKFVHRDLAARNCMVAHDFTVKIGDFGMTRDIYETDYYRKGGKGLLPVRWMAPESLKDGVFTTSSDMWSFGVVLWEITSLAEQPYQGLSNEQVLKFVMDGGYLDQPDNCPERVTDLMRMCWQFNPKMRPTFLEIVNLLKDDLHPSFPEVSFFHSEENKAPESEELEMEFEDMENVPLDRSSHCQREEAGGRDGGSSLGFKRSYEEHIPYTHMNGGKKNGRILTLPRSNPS

[6] = Inhibition of human phosphatidylinositol (PI) 3-kinase using PI as substrate after 1 hr by scintillation counting method
[7] = molecular target: Mitogen-activated protein kinase 1 (Homo sapiens, UniProt P28482); test: Inhibition of human ERK2 using myelin basic protein substrate after 1 hr by scintillation counting method
[8] = molecular target: Vascular endothelial growth factor receptor 1 (Homo sapiens, UniProt P17948)
[9] = molecular target: RAC-alpha serine/threonine-protein kinase (Homo sapiens, UniProt P31749); test: Inhibition of human AKT1/PKB using phospho-AKT peptide substrate after 1 hr by scintillation counting method
[10] = molecular target: T1, Serine/threonine-protein kinase Chk1 (Homo sapiens, UniProt O14757); test: Inhibition of human CHK1 using biotin-CDC25 peptide substrate after 1 hr by scintillation counting method
T1 sequence (O14757 whole entry): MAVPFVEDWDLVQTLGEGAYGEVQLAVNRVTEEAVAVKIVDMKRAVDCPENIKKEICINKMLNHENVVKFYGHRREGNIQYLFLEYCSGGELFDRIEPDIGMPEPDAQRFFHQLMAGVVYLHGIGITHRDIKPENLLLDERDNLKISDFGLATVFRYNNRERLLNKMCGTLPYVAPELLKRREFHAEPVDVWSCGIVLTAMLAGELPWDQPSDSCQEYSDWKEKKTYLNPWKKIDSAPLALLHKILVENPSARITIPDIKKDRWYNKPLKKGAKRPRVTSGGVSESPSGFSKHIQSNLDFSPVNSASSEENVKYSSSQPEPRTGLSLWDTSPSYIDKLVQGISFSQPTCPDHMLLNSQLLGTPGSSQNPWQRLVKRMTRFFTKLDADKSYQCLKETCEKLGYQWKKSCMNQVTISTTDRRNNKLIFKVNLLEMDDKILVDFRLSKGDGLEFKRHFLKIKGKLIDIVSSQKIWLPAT

[11] = molecular target: Fibroblast growth factor receptor 1 (Homo sapiens, UniProt P11362)
Sequence of Fibroblast growth factor receptor 1 (P11362 whole entry): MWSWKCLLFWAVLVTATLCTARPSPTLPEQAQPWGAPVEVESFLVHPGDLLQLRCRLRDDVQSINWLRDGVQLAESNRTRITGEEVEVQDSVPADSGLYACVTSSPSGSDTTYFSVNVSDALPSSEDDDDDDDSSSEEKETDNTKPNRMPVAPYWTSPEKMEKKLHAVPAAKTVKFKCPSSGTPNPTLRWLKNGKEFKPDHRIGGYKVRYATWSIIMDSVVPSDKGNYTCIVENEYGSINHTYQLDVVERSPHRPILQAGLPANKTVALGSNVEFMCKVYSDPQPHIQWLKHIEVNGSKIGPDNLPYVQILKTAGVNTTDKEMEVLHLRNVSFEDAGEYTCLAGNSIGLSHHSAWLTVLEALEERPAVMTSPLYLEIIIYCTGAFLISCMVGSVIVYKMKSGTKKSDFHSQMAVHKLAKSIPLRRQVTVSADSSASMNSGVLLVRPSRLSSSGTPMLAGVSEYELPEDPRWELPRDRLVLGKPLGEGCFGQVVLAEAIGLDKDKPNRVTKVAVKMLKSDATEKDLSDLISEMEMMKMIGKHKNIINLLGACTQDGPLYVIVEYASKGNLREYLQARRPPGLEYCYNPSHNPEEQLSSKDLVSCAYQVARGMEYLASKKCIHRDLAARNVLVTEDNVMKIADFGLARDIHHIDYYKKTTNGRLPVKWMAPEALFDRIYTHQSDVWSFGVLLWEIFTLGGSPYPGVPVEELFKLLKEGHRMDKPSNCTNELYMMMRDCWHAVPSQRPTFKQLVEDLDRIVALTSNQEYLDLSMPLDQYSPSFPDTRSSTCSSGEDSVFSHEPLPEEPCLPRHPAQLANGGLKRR

Angiopoietin-1 receptor = Angiopoietin-1 receptor (Homo sapiens, UniProt Q02763)
[12] = molecular target: Vascular endothelial growth factor receptor 2 (Homo sapiens, UniProt P35968)
[13] = molecular target: Insulin-like growth factor 1 receptor (Homo sapiens, UniProt P08069)
Sequence of Insulin-like growth factor 1 receptor (P08069 31-736 limits assumed): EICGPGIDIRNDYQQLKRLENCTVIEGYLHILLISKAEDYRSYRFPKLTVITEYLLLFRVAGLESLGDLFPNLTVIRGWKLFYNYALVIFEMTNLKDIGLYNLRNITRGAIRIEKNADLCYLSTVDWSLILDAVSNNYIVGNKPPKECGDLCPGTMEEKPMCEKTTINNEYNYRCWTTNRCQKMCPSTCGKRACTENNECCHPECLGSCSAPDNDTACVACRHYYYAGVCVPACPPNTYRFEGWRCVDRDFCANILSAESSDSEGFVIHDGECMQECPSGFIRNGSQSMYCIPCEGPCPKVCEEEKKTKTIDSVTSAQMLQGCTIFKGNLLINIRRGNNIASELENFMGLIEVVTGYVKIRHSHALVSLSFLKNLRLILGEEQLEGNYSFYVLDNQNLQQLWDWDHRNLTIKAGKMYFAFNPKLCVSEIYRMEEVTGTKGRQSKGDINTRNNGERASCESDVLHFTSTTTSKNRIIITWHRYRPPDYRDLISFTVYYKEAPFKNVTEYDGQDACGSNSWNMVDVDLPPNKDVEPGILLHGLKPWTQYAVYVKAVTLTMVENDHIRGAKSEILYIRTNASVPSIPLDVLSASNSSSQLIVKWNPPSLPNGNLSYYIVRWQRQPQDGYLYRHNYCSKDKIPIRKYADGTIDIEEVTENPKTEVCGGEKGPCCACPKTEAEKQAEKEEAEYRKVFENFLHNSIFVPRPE
Sequence of Insulin-like growth factor 1 receptor (P08069 741-1367 limits assumed): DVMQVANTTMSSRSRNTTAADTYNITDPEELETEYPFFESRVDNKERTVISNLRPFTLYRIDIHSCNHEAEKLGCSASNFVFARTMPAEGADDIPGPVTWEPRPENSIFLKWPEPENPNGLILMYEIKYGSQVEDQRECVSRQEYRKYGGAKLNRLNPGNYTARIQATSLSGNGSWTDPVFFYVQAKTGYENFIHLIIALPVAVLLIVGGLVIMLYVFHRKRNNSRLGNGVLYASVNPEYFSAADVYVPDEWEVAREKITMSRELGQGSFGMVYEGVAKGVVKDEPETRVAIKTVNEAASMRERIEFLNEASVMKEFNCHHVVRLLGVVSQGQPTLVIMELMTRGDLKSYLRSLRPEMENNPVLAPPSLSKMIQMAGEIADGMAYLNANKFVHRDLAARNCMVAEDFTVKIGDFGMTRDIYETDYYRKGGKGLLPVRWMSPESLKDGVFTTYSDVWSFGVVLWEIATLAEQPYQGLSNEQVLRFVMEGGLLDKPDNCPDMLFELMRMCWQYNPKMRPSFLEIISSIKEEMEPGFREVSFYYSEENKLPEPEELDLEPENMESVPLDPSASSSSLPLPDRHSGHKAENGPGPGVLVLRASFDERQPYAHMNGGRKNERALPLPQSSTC

[14] = molecular target: Glycogen synthase kinase-3 alpha (Homo sapiens, UniProt P49840); test: Inhibition of human GSK3alpha using biotin-CREB peptide substrate after 1 hr by scintillation counting method
Sequence of Glycogen synthase kinase-3 alpha (P49840 whole entry): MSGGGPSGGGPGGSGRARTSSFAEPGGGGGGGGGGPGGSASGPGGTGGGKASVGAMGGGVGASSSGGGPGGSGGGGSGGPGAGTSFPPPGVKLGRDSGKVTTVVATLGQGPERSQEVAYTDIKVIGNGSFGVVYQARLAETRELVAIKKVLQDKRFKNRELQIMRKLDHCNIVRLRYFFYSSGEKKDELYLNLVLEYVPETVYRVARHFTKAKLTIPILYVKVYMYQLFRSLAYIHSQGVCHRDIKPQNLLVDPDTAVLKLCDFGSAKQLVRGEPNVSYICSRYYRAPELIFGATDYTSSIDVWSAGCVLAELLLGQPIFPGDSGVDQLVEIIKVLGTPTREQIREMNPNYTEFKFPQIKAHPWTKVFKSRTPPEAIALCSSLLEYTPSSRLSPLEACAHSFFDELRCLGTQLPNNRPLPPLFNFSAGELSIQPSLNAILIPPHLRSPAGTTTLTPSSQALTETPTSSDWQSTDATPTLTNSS

[15] = Inhibition of human DNA-dependent protein kinase using PI as substrate after 1 hr by scintillation counting method
[16] = Inhibition of GSK3 in Sprague-Dawley rat primary hepatocytes assessed as assessed as glycogen synthase activation after 30 mins
[17] = molecular target: Casein kinase I isoform epsilon (Homo sapiens, UniProt P49674); test: Inhibition of human CK1epsilon using biotin peptide substrate after 1 hr by scintillation counting method
Sequence of Casein kinase I isoform epsilon (P49674 whole entry, canonical isoform): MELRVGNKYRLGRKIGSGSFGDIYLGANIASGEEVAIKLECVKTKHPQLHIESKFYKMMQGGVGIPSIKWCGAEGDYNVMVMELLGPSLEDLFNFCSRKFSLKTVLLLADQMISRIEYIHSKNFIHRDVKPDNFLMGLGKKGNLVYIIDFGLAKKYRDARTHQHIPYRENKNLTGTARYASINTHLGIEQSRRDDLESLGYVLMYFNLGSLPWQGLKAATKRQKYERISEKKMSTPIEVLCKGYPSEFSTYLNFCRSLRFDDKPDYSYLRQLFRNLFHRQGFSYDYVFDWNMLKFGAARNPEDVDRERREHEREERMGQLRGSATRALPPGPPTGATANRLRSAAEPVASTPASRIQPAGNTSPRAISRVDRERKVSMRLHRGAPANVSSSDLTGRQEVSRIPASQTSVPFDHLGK

[18] = Half life in diabetic ZDF fa/fa rat at 8 mg/kg administered 4.5 and 0.5 hrs prior to oral glucose challenge; assay type: ADME, organism-based; details: in vivo
[19] = Oral bioavailability in diabetic ZDF fa/fa rat at 8 mg/kg administered 4.5 and 0.5 hrs prior to oral glucose challenge; assay type: ADME, organism-based; details: in vivo
Rattus norvegicus = test: Antidiabetic activity in diabetic ZDF fa/fa rat assessed as reduction in plasma glucose AUC at 8 mg/kg administered 4.5 and 0.5 hrs prior to oral glucose challenge by oral glucose tolerance test; assay type: functional; set-up: scale not given: the % may be the effect or the level left
Procedure, shortened: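 Obese 10-week-old ZDF (fa/fa) rats, n = 8/group, fasted overnight, given 8 mg/kg orally at 4.5 and 0.5 h before oral glucose challenge. Efficacy is the percent reduction in plasma glucose AUC versus untreated animals. Formulations were 15% captisol, 1% CMC or water with pH adjusted.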

Mus musculus = organism: Mus musculus; test: Antidiabetic activity in diabetic db/db mouse assessed as time required for improved glucose disposal by oral glucose tolerance test; assay type: functional
Procedure, shortened: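 db/db mice, 6–8 per group, fasted ~6 h (food removed 3 h before prebleed), dosed orally at −4.5 and −0.5 h relative to oral glucose (vehicle 10% captisol). Tail-snip blood glucose was read by glucometer or analyzer; plasma insulin was measured by ELISA.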

[20] = Stability in rat liver microsomes assessed as half life; assay type: ADME, microsome
[21] = Stability in dog liver microsomes assessed as half life; assay type: ADME, Canis lupus familiaris, microsome

SMILES | EC50 [1] [nM] | concentration at 20 min ([2]; plasma) [ng/mL] | IC50 [3] [nM] | further results
Nc1cnc(NCCNc2ccc([N+](=O)[O-])c(N)n2)nc1-c1ccc(Cl)cc1Cl | 290 | 1000 | 10 | –
N#Cc1ccc(-c2nc(NCCNc3ccc([N+](=O)[O-])cn3)ncc2-c2ncc[nH]2)cc1 | 5000 | 1000 | 19 | –
Nc1nc(NCCNc2ncc(-n3ccnc3)c(-c3ccc(Cl)cc3Cl)n2)ccc1[N+](=O)[O-] | 80 | – | 1 | IC50 [4]: 0.6 nM; IC50 [5]: 4 µM; IC50 (Insulin receptor): > 2000 nM; IC50 [6]: > 5 µM; IC50 [7]: > 10 µM; IC50 [8]: > 5 µM; concentration at 20 min ([2]; in vivo): 7000 ng/mL; IC50 [9]: > 5 µM; IC50 [10]: > 10 µM; IC50 [11]: > 1000 nM; IC50 (Angiopoietin-1 receptor): > 5 µM; IC50 [12]: > 2000 nM; IC50 [13]: > 2000 nM; IC50 [14]: 7 nM; IC50 [15]: > 10 µM; EC50 [16]: 100 nM; IC50 [17]: > 5 µM
Nc1nc(NCCNc2ncc(CO)c(-c3ccc(Cl)cc3Cl)n2)ccc1[N+](=O)[O-] | 150 | 12000 | 7 | –
Cc1c[nH]c(-c2cnc(NCCNc3ccc([N+](=O)[O-])c(N)n3)nc2-c2ccc(Cl)cc2Cl)n1 | 120 | 10000 | 2 | half-life [18]: 58 min; bioavailability [19]: 7%; Activity (Rattus norvegicus): 24%
CN1CCN(c2cnc(NCCNc3ccc([N+](=O)[O-])c(N)n3)nc2-c2ccc(Cl)cc2Cl)C(=O)C1 | 30 | 4000 | 4 | –
Cc1c(C)c2c(c(C)c1O)CCC(C)(COc1ccc(CC3SC(=O)NC3=O)cc1)O2 (stereo unspecified) [TROGLITAZONE] | – | – | – | Time (Mus musculus): <=2 weeks
Nc1nc(NCCNc2ncc(-c3ncc[nH]3)c(-c3ccc(Cl)cc3Br)n2)ccc1[N+](=O)[O-] | 260 | 13000 | 6 | half-life [20]: > 30 min; half-life [21]: > 30 min
CN1CCN(c2cnc(NCCNc3ccc([N+](=O)[O-])c(N)n3)nc2-c2ccc(Cl)cc2Cl)CC1 | 50 | 3000 | 6 | –
